Test results: ChEMBL document CHEMBL3616431, “Exploring the 3-piperidin-4-yl-1H-indole scaffold as a novel antimalarial chemotype” (Eur J Med Chem, 2015)

Legend:
Plasmodium falciparum [1] = assay: Antimalarial activity against chloroquine-resistant Plasmodium falciparum Dd2 infected in human erythrocyte assessed as growth inhibition at 5 uM by SYBR Green-1 assay; format: functional
Procedure, shortened: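 Erythrocytic-stage P. falciparum Dd2 growth inhibition at a fixed 5 µM single concentration. Synchronized ring-stage parasites in RPMI-1640 with 0.5% AlbuMAX II, 1.0% hematocrit, 1.0% initial parasitemia. Incubated 72 h under standard culture conditions, then stained with SYBR Green I (1:5,000). Fluorescence read at ex 494 nm, em 530 nm after room-temperature storage.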

Plasmodium falciparum [2] = assay: Antimalarial activity against chloroquine-resistant Plasmodium falciparum Dd2 infected in human erythrocyte assessed as growth inhibition by SYBR Green-1 assay; format: functional, organism-based
Procedure, shortened: (§1)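 Dose-response EC50 against Dd2 and 3D7. Synchronized ring-stage parasites in RPMI-1640 with 0.5% AlbuMAX II, 1.0% hematocrit, 1.0% initial parasitemia. Triplicate 12-point 2-fold serial dilutions, incubated 72 h under standard culture conditions. Read-out by SYBR Green I (1:5,000) fluorescence, ex 494/em 530 nm. EC50 by non-linear regression after background subtraction and normalization.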

Plasmodium falciparum [3] = assay: Antimalarial activity against chloroquine-sensitive Plasmodium falciparum 3D7 infected in human erythrocyte assessed as growth inhibition by SYBR Green-1 assay; format: functional, organism-based; procedure, shortened: as §1
HepG2 [4] = assay: Cytotoxicity against human HepG2A16 cells after 48 hrs by MTT assay; format: cell-based; settings: HepG2A16, 48 h
Procedure, shortened: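 HepG2 A16 cells seeded at 1 × 10^4 cells/well, adhered overnight. Exposed to seven ten-fold dilutions (100 µM–1 nM); drug-free medium as negative control. Medium with compound renewed at 24 h, total 48 h. MTT (5 mg/mL stock in PBS) added for 3 h, then supernatant removed and acidified isopropanol added for read-out.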

[5] = Selectivity index, ratio of EC50 for human HepG2A16 cells to EC50 for chloroquine-resistant Plasmodium falciparum Dd2 infected in human erythrocyte; format: toxicity; settings: read-out: Ratio EC50
Procedure, shortened: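 Selectivity index computed as HepG2 A16 MTT EC50 (48 h exposure) divided by P. falciparum Dd2 EC50 (72 h SYBR Green I assay).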

[6] = Selectivity index, ratio of EC50 for human HepG2A16 cells to EC50 for chloroquine-sensitive Plasmodium falciparum 3D7 infected in human erythrocyte; format: toxicity; settings: read-out: Ratio EC50
Procedure, shortened: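 Selectivity index computed as HepG2 A16 MTT EC50 (48 h exposure) divided by P. falciparum 3D7 EC50 (72 h SYBR Green I assay).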

Plasmodium falciparum [7] = assay: Antimalarial activity against chloroquine-sensitive Plasmodium falciparum 3D7; format: functional, organism-based
HepG2 [8] = assay: Cytotoxicity against human HepG2A16 cells; format: cell-based
Procedure, shortened: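 HepG2 A16 cells seeded at 1 × 10^4 cells/well and left to adhere overnight. Exposed to 7 ten-fold dilutions (100 µM–1 nM), drug-free medium as negative control. Medium with compound renewed at 24 h, total 48 h exposure. Viability by MTT (5 mg/mL stock in PBS, 3 h), formazan dissolved in acidified isopropanol; EC50 reported.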

Compound | inhibition at 5 µM (Plasmodium falciparum [1]) [%] | also measured
O=C(c1ccccc1)N1CCC(C(=O)N2CCC(c3c[nH]c4ccccc34)CC2)CC1 | < 10 | –
O=C(c1ccccc1)N1CCC(c2c[nH]c3ccccc23)CC1 | < 10 | –
O=C1C(O)=C([C@H]2CC[C@H](c3ccc(Cl)cc3)CC2)C(=O)c2ccccc21 [ATOVAQUONE] | – | EC50 (Plasmodium falciparum [2]): 0.19 nM; EC50 (Plasmodium falciparum [3]): 0.35 nM
CCN(CC)Cc1cc(Nc2ccnc3cc(Cl)ccc23)ccc1O [AMODIAQUINE] | – | EC50 (Plasmodium falciparum [2]): 12.3 nM; EC50 (Plasmodium falciparum [3]): 5.85 nM
CC(C)=CCC[C@H](C)CCN1CCC(c2c[nH]c3ccccc23)CC1 | 17 | –
c1csc(CN2CCC(c3c[nH]c4ccccc34)CC2)c1 | < 10 | –
Cc1c(CN2CCC(c3c[nH]c4ccccc34)CC2)c(=O)n(-c2ccccc2)n1C | < 10 | –
c1ccc2c(C3CCNCC3)c[nH]c2c1 | < 10 | –
c1ccc(CN2CCC(c3c[nH]c4ccccc34)CC2)cc1 | 15 | –
O=C(c1ccc(F)cc1)N1CCC(C(=O)N2CCC(c3c[nH]c4ccccc34)CC2)CC1 | < 10 | –
COc1cc(OC)cc(C(=O)N2CCC(C(=O)N3CCC(c4c[nH]c5ccccc45)CC3)CC2)c1 | 10 | –
O=C(c1ccc(F)cc1)N1CCC(c2c[nH]c3ccccc23)CC1 | < 10 | –
Clc1ccc2nccc(N3CCC(CN4CCC(c5c[nH]c6ccccc56)CC4)CC3)c2c1 | 100 | EC50 (Plasmodium falciparum [2]): 940 nM; EC50 (Plasmodium falciparum [3]): 240 nM; EC50 (HepG2 [4]): 3860 nM; selectivity ratio [5]: 4.1; selectivity ratio [6]: 16.1; EC50 (Plasmodium falciparum [7]): 34 nM; EC50 (HepG2 [8]): > 10000 nM
COc1cc(O)cc(OC)c1CN1CCC(c2c[nH]c3ccccc23)CC1 | < 10 | –
C[C@H]1[C@H](OC(=O)CCC(=O)O)O[C@@H]2O[C@@]3(C)CC[C@H]4[C@H](C)CC[C@@H]1[C@@]24OO3 [ARTESUNATE] | – | EC50 (Plasmodium falciparum [2]): 1.76 nM; EC50 (Plasmodium falciparum [3]): 1.97 nM
c1ccc2c(C3CCN(Cc4csc5ccccc45)CC3)c[nH]c2c1 | 16 | –
O=C(c1cccs1)N1CCC(c2c[nH]c3ccccc23)CC1 | < 10 | –
CC(=O)n1cc(CN2CCC(c3c[nH]c4ccccc34)CC2)c2ccccc21 | 70 | –
Fc1ccc(CN2CCC(c3c[nH]c4ccccc34)CC2)cc1 | 14 | –
CC(=O)N1CCC(c2c[nH]c3ccccc23)CC1 | < 10 | –
CC(=O)N1CCC(C(=O)N2CCC(c3c[nH]c4ccccc34)CC2)CC1 | 10 | –
O=C(c1ccncc1)N1CCC(c2c[nH]c3ccccc23)CC1 | 14 | –

Compound | inhibition at 5 µM (Plasmodium falciparum [1]) [%] | also measured
c1ccc2c(C3CCN(CC4CCNCC4)CC3)c[nH]c2c1 | < 10 | –
c1ccc2c(C3CCN(Cc4ccc(CN5CCCCC5)cc4)CC3)c[nH]c2c1 | 100 | EC50 (Plasmodium falciparum [2]): 2910 nM; EC50 (Plasmodium falciparum [3]): 1350 nM
Cc1ccccc1CN1CCC(c2c[nH]c3ccccc23)CC1 | 11 | –
O=C(c1cnccn1)N1CCC(c2c[nH]c3ccccc23)CC1 | < 10 | –
Oc1cccc2ccc(CN3CCC(c4c[nH]c5ccccc45)CC3)nc12 | < 10 | –
c1ccc2c(C3CCN(Cc4ccncc4)CC3)c[nH]c2c1 | < 10 | –
c1ccc2c(C3CCN(CC4CCCCC4)CC3)c[nH]c2c1 | < 10 | –
FC(F)(F)c1ccc(CN2CCC(c3c[nH]c4ccccc34)CC2)cc1 | < 10 | –
COc1ccc(OC)c(C(=O)N2CCC(c3c[nH]c4ccccc34)CC2)c1 | < 10 | –
O=C(c1ccccn1)N1CCC(c2c[nH]c3ccccc23)CC1 | < 10 | –
COc1cc(Cl)c(CN2CCC(c3c[nH]c4ccccc34)CC2)c(Cl)c1OC | < 10 | –
Clc1ccc2nccc(N3CCC(c4c[nH]c5ccccc45)CC3)c2c1 | 32 | EC50 (Plasmodium falciparum [2]): 5010 nM; EC50 (Plasmodium falciparum [3]): 6300 nM; EC50 (HepG2 [4]): 4240 nM; selectivity ratio [5]: 0.85; selectivity ratio [6]: 0.67
O=C(c1cccs1)N1CCC(C(=O)N2CCC(c3c[nH]c4ccccc34)CC2)CC1 | < 10 | –
O=C(c1cccnc1)N1CCC(C(=O)N2CCC(c3c[nH]c4ccccc34)CC2)CC1 | 30 | –
O=C(c1cccnc1)N1CCC(c2c[nH]c3ccccc23)CC1 | 100 | EC50 (Plasmodium falciparum [2]): 2950 nM; EC50 (Plasmodium falciparum [3]): 3800 nM; EC50 (HepG2 [4]): 12800 nM; selectivity ratio [5]: 4.33; selectivity ratio [6]: 3.37
OCCOc1cccc(CN2CCC(c3c[nH]c4ccccc34)CC2)c1 | < 10 | –
c1ccc2c(C3CCN(Cc4ccc(CN5CCOCC5)cc4)CC3)c[nH]c2c1 | 66 | –
c1ccc2c(C3CCN(Cc4ccc(CN5CCC(c6c[nH]c7ccccc67)CC5)cc4)CC3)c[nH]c2c1 | 100 | EC50 (Plasmodium falciparum [2]): 210 nM; EC50 (Plasmodium falciparum [3]): 80 nM; EC50 (HepG2 [4]): 460 nM; selectivity ratio [5]: 2.19; selectivity ratio [6]: 5.75
O=Cc1ccc(CN2CCC(c3c[nH]c4ccccc34)CC2)cc1 | 20 | –
O=C(c1ccc(C(=O)N2CCC(c3c[nH]c4ccccc34)CC2)cc1)N1CCC(c2c[nH]c3ccccc23)CC1 | 80 | –
CCN(CC)CCCC(C)Nc1ccnc2cc(Cl)ccc12 (stereo unspecified) [CHLOROQUINE] | – | EC50 (Plasmodium falciparum [2]): 285 nM; EC50 (Plasmodium falciparum [3]): 23 nM
